Measurements: article PMC8742637 (Clinical and Translational Science, 2021)
Where two headings read alike, the source gives them in different places.

Experiments:
[1] = assay type: in vivo; details: human, plasma, po, 10 mg
Procedure, shortened: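 Single-center, randomized, open-label, three-period, six-sequence crossover in healthy volunteers. Each drug was given alone and with the other as a single oral dose after a 10-h fast. Blood was sampled to 72 h, and washout was at least 21 days. Plasma was analysed by LC-MS with stable isotope-labeled internal standards. Noncompartmental parameters: AUC0-T by linear trapezoidal rule, AUC∞ = AUC0-T + Clast/λz.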

[2] = Bioequivalence studies 1 and 2: PK summary across both treatments and studies; assay type: in vivo, human
Procedure, shortened: (§1)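 Single-center, randomized, open-label, laboratory-blinded, two-period, two-sequence crossover in healthy volunteers. Each subject got one oral dose of the fixed-dose combination or the co-administered reference tablets with ~240 ml water after a 10-h fast. Washout was at least 21 days. Parent drugs were measured in plasma by LC-MS after protein precipitation. Noncompartmental analysis used actual times, with t½ = ln(2)/λz.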

[3] = Study 3: safety, treatment-emergent adverse events; assay type: in vivo, human; details: BISO 10 mg, RAMI 10 mg alone or together, % of subjects in the Safety population in each treatment group
[4] = assay type: in vivo, human
Procedure, shortened: as §1

[5] = assay type: in vivo; details: human, plasma, oral, 5 mg
Procedure, shortened: as §1

Compound	AUC(0-inf) [1]	AUC(0-t) [1]	Cmax [1]	Tmax [1]	half-life [1]	time after dosing at which BISO peak concentrations were achieved ([2]; across both treatments, studies 1 and 2, BISO 10 mg single oral dose, fasting)	half-life ([2]; human, plasma, oral)	Subjects with at least one drug‐related TEAE [3]	median time to ramipril peak concentration ([2]; across both treatments and studies 1 and 2)	observed ISCV (intrasubject coefficient of variation) for Cmax ([4]; Study 1, expected 32%)	half-life ([4]; human, plasma, oral, 10 mg)	half-life [5]
CC(C)NCC(O)COc1ccc(COCCOC(C)C)cc1 (stereo not drawn) [BISO, bisoprolol]	777 ng·h/mL	732 ng·h/mL	42.6 ng/mL	2.33 h	11.2 h	2.33 h	10.7 to 10.9 h	4 (13.8) n (%)				
CCOC(=O)[C@H](CCc1ccccc1)N[C@@H](C)C(=O)N1[C@H](C(=O)O)C[C@@H]2CCC[C@@H]21 [RAMI, ramipril]	18.1 ng·h/mL	17.1 ng·h/mL	24.1 ng/mL	0.5 h	2.03 h			3 (10.7) n (%)	0.50 h	36%	2.17 to 2.32 h	1.39 to 1.68 h
